# CYP2C9 activ: increases human cytochrome P450 2C9 activity. P11712. recombinant CYP2C9, luciferin-H conversion, luminescence; hits give high values; factor 1 = untreated enzyme, 0 = blocked. activation factor at 5 µM. 96,000 tested, 1.4% active;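 active means activation factor of 2 or more for CYP2C9 at a 5 µM dose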;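 further: 0 = sulfaphenazole-blocked wells and 1 = vehicle-only wells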
# Target sequence (P11712 whole entry, looked up): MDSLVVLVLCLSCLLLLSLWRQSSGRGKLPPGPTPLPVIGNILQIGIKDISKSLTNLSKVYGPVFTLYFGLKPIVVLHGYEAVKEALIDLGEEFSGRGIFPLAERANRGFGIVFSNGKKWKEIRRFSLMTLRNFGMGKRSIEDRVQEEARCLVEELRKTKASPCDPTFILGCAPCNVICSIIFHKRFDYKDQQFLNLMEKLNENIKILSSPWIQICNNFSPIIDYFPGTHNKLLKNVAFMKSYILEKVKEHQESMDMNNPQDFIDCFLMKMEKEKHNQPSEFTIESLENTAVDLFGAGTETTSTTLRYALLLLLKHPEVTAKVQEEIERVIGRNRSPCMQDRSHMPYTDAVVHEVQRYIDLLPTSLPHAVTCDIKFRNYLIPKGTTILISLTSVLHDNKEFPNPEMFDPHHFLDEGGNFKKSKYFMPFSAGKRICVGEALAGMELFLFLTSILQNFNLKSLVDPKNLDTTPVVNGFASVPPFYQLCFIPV
# CYP2C19 activ: increases human CYP2C19 enzyme activity. recombinant CYP2C19, luciferin-H EGE luminescence; hits give high values; 0 = fully inhibited enzyme, 1 = untreated enzyme. activation factor at 5 µM. 96,000 tested, under 10 active;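 active means activation factor of at least 2 at 5 µM in the primary screen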;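 further: 0 = wells with 2.5 mM tranylcypromine and 1 = vehicle-only wells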
# CYP2C19 inh: human CYP2C19 inhibition; P33261; AID 778; inhibition, % at 5 µM; CYP2C19 Supersomes, luciferin-H EGE luminescence, 30 min; 96,000 tested, 21% active;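 active means CYP2C19 inhibition above a set limit at 5 µM in the primary screen, cut at about 50% in these data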;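 further: plate controls were negative control wells for no effect and 2.5 mM tranylcypromine positive control for full effect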
# Ecoli WT expand: growth inhibitors of E. coli BW25113 wild type; OD600 absorbance; growth inhibition, % at 100 µM; 98,000 tested, 0.15% active; AID 710;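 active means growth inhibition above about 50% at one test dose, limit read from the data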;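 further: growth measured after 20 h incubation at 37 °C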
# tolC growth inh: blocks growth of E. coli BW25113 tolC mutant; OD615; growth inhibition, % at 10 µM (by protocol); 65,000 tested, 2.2% active; AID 573;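 active means growth inhibition at or above a cutoff equal to the mean over every tested compound plus 3 SD, cut at about 60% in these data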;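 further: growth measured after 20 h incubation at 37 °C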
#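 System: E. coli ΔtolC::kan strain BW25113; Buffer or medium: LB broth supplemented with 50 µg/mL kanamycin; Compound: 10 µM final, single dose; Incubation: bacterial growth with compound for 20 h at 37 °C; Signal: A615 absorbance measurement; Evaluation: growth inhibition in percent.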
# CYP2C9 inhib: human CYP2C9 inhibition; P11712; CYP2C9 Supersomes, luciferin-H conversion, luminescence; inhibition, % at 5 µM; 96,000 tested, 20% active;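 active means blocking of liver enzyme CYP2C9 beyond about 50% at 5 µM, limit read from the data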
# * hit, by the source's call; / = not tested or not shown. Hits are enriched below; roughly 29% of the tested compounds scored in any of these assays.
SMILES,CYP2C9 activ,CYP2C19 activ,CYP2C19 inh,Ecoli WT expand,tolC growth inh,CYP2C9 inhib
O=C(Nc1nc(-c2nc3ccccc3s2)cs1)C1CC1,0.8,0.5,51*,-4,24,19
COc1ccccc1CNC(=O)c1cccc(N(C)C)c1,2.3*,0.7,32,-1,/,-132
COc1cccc(-n2c(Cc3cc(=O)[nH]c(=O)[nH]3)nnc2SCC(=O)N2CCCCC2)c1,1.2,1,2,-1,-18,-19
Cc1cc(C)c(C(=O)CSc2nnc(-c3ccccc3Br)o2)cc1C,1.2,0.7,28,-4,-6,-24
Cn1c2ccccc2c2nnc(SC3CCOC3=O)nc21 (stereo not drawn),1.1,1,-3,6,-25,-10
COc1ccc(CC(=O)NNC(=S)Nc2ccccc2)cc1Br,0.6,0.3,74*,-2,/,37
COc1cc(C2C(C#N)=C(N)Oc3cc(N)ccc32)cc(OC)c1OC (stereo not drawn),/,/,/,2,9,/
O=C1CCCN1CCCn1cnc2c([nH]c3ccc(F)cc32)c1=O,1,1,2,1,-21,0
Cc1cccc(N2CCN(C(=O)C34CC5CC(CC(C5)C3)C4)CC2)c1C,0.7,0.8,22,-6,63*,29
C=CCn1c(SCC(=O)NC(=O)NCc2ccco2)nc2sc(CC)cc2c1=O,0.3,0.6,38,-17,-10,71*
Clc1ccccc1COc1ccccc1-c1nnco1,0.5,0.7,27,7,3,50*
CCCc1cc(C(=O)Nc2cc(Br)ccc2O)no1,0.7,1.2,-20,1,7,31
O=C(NCCCn1ccnc1)c1cccc(S(=O)(=O)N2CCCCCC2)c1,0,0,95*,7,/,100*
O=C(COC(=O)c1ccco1)c1ccc2ccccc2c1,0.7,0.7,31,0,/,27
Cc1nn(-c2ccccc2)c(Cl)c1/C=C1\SC(=S)NC1=O,0.2,1,4,-19,/,76*
CNC(=O)CN1C(=O)NC2(CCc3ccccc32)C1=O (stereo not drawn),0.8,0.8,25,0,/,16
O=C(CCc1ccccc1)N1CCN(c2ccc(Cl)cc2)CC1,0.6,0.5,50*,11,/,44
Cc1ccccc1Cc1c(C)nc2nc(SCC(=O)NCc3ccco3)nn2c1C,0.3,0.7,28,-1,10,66*
CCOC(=O)C1CCN(S(=O)(=O)c2cccc(-c3cn4cc(C)ccc4n3)c2)CC1,0.7,0.5,52*,1,/,30
Cc1cc(N(C)C)c(C#N)c(NCc2ccccc2)n1,0.6,0.7,34,-1,7,36
COc1ccc(S(=O)(=O)Nc2ccc(S(=O)(=O)N3CCOCC3)cc2)cc1,0.1,0.4,60*,-7,5,94*
COc1ccc(S(=O)(=O)N(C)c2ccc(C(=O)N3CCC(C(N)=O)CC3)cc2)cc1,0.5,1.1,-8,0,-9,50*
Cc1cc(C)n2nc(SC(C)C(=O)NCc3ccco3)nc2n1 (stereo not drawn),0.9,0.8,20,-6,-13,14
COc1ccc(C2CC(C(F)(F)F)n3nc(C(N)=O)c(Cl)c3N2)cc1OC (stereo not drawn),0.4,0.9,15,-4,-5,58*
CCOC(=O)Cc1csc(NC(=O)Cc2cccs2)n1,0.5,0.8,22,6,3,46
SMILES,CYP2C9 activ,CYP2C19 activ,CYP2C19 inh,Ecoli WT expand,tolC growth inh,CYP2C9 inhib
Cc1nn(-c2ccccc2)c2sc(C(=O)NNC(=O)COc3ccccc3)cc12,0.7,1,2,-10,/,32
O=C(CSc1ncnc2c1cnn2CCc1ccccc1)Nc1cccc(C(F)(F)F)c1,0,0.2,78*,-17,/,98*
COCCCNC(=O)c1c(N)n(/N=C/c2cccs2)c2nc3ccccc3nc12,0.3,0.5,48,-5,6,67*
Oc1ccccc1Cn1c(-c2ccccc2O)nc2ccccc21,0.3,0.4,60*,0,42,66*
Cc1cccc(CCNC(=O)C2CCN(S(=O)(=O)c3c(C)nn(C)c3C)CC2)c1,1.4,0.9,6,2,0,-43
COc1ccccc1-c1nc2n(n1)C(c1ccccc1Cl)C(C(N)=O)=C(C)N2 (stereo not drawn),1,0.7,31,-5,3,5
COc1ccc(CCn2c(=N)c(C#N)cc3c(=O)n4ccccc4nc32)cc1,/,/,/,/,7,/
O=C(Nc1nc2n(n1)C(c1ccccc1)C=C(c1ccccc1)N2)c1ccco1 (stereo not drawn),0.3,0.7,31,-5,5,73*
O=C1Nc2ccccc2N=C(c2ccccc2)C1N1CCOCC1 (stereo not drawn),0.4,0.5,54*,3,0,59*
Nc1nonc1-c1noc(-c2ccccc2Br)n1,1,0.3,67*,-4,3,0
Cc1noc(C)c1CSc1nc2[nH]ncc2c(=O)n1-c1ccccc1,/,/,/,4,6,/
CN1C(=O)c2cccc(NC(=O)Cc3ccccc3)c2C1=O,0.4,0.6,44,11,-1,58*
CCCCCCn1c(CN2CCN(C)CC2)nc2c1c(=O)n(C)c(=O)n2C,/,/,/,1,1,/
Cc1nc2ccc(C(=O)N3CCN(c4ccccn4)CC3)cc2s1,0.9,0.9,8,11,0,7
CC1CCc2c(sc3nc(SCC(=O)NCc4ccco4)nc(N)c23)C1 (stereo not drawn),0.4,0.6,37,-15,10,61*
COc1cc(/C=N/N(C)c2ccccc2)ccc1O,0.3,0.2,82*,-1,/,74*
Cn1c(=O)n(CCN2CCOCC2)c(=O)c2c1nc1n2CCCN1c1ccccc1,0.8,0.9,11,/,-8,24
Nc1ncn(C23CC4CC(CC(C4)C2)C3)n1,0.9,1,1,4,/,6
COc1ccccc1NS(=O)(=O)c1ccc(C(=O)OCC(=O)NCc2ccco2)cc1,0.2,0.2,84*,2,5,85*
COc1cccc(-c2nnc(SCc3nc4ccccc4[nH]3)n2N)c1,1.1,0.8,22,18,14,-13
c1ccc2c(c1)oc1c(NCc3ccc4c(c3)OCO4)ncnc12,0.2,0.3,70*,6,17,85*
CCOc1ccc(Nc2cc(C)nc(-n3nc(C)cc3C)n2)cc1,0.9,0.9,5,10,72*,8
Cc1cccc2cc(C(c3nnnn3Cc3ccccc3)N3CCN(c4ccccc4)CC3)c(=O)[nH]c12 (stereo not drawn),0.5,0.7,34,-6,22,50*
Nc1ccc(C(=O)N/N=C\c2cc(N=Nc3cccc4ccccc34)ccc2O)cc1,0.9,0.9,12,-11,/,14

# Screening data (PubChem)
